pEC50: −log10 of the molar value. ≈ marks a conversion by molar mass, not a printed value. *1 amine or outer side, *2 acyl side, *3 side chain or, on linkers, in order; H or OH if unused. Where a SMILES comes first, the peptide text is derived from it. [ ]: non-standard residue; d: D form. The star is where a group is joined. X2 = C[N+](C)(C)c1ccc(C[C@H](N[*:1])C(=O)[*:2])cc1; Phe(4-NH2) = Nc1ccc(C[C@H](N)C(=O)O)cc1; Orn = NCCC[C@H](N)C(=O)O; PhAc = O=C(Cc1ccccc1)*; Piv = CC(C)(C)C(=O)*
Legend:
Staphylococcus aureus [1] = experiment: Antibacterial activity against Staphylococcus aureus 7323 after 24 to 96 hrs by well microplate assay; type: functional
Procedure, shortened: (§1)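 Strains were kept at -70 °C, grown at 30 °C on sheep-blood Columbia agar, and suspended in saline to OD595 0.1, then diluted 10×. Inoculum was added at 2 µL per 100 µL Nutrient Broth with yeast extract (2 g/400 mL). Peptide stocks were 4 g/L in ethanol, diluted to 1000 mg/L in water, then twofold in broth (64–1 mg/L). Plates were held at 30 °C for 24–96 h. MIC was the lowest concentration inhibiting growth.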

Staphylococcus aureus [2] = experiment: Antibacterial activity against Staphylococcus aureus 7388 after 24 to 96 hrs by well microplate assay; type: functional; procedure, shortened: as §1
Enterococcus faecalis = experiment: Antibacterial activity against Enterococcus faecalis 1131 after 24 to 96 hrs by well microplate assay; type: functional; procedure, shortened: as §1
Escherichia coli = experiment: Antibacterial activity against Escherichia coli ATCC 25922 after 24 to 96 hrs by well microplate assay; type: functional; procedure, shortened: as §1
Pseudomonas aeruginosa [3] = experiment: Antibacterial activity against Pseudomonas aeruginosa AK1 after 24 to 96 hrs by well microplate assay; type: functional; procedure, shortened: as §1
Pseudomonas aeruginosa [4] = experiment: Antibacterial activity against Pseudomonas aeruginosa ATCC 19582 after 24 to 96 hrs by well microplate assay; type: functional; procedure, shortened: as §1
Streptococcus mitis [5] = experiment: Antibacterial activity against Streptococcus mitis BMS after 24 to 96 hrs by well microplate assay; type: functional; procedure, shortened: as §1
Streptococcus mitis [6] = experiment: Antibacterial activity against Streptococcus mitis ATCC 33399 after 24 to 96 hrs by well microplate assay; type: functional; procedure, shortened: as §1
[7] = Cytotoxicity against human erythrocytes assessed as hemolysis after 4 hrs by twofold dilution assay; type: cell-based; conditions: Erythrocyte
Procedure, shortened: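 Heparinised blood was spun at 1000g and 10 °C, and erythrocytes were washed three times in 0.85% saline and diluted to 1/25 packed volume. Peptide stocks were 1.5 mM in 30% DMSO/0.5 mM saline, sonicated if suspended, and twofold serially diluted in saline in triplicate rows. 1% Triton-X served as the lysis reference. Cells were incubated at 37 °C for 4 h and centrifuged, and the supernatant was read at A405 for % hemolysis.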

[8] = Cytotoxicity against human erythrocytes assessed as hemolysis at 1.5 mM after 4 hrs by twofold dilution assay; type: cell-based; conditions: erythrocyte, 1500 µM
[9] = tested on: coagulase-negative Staphylococcus; experiment: Antibacterial activity against coagulase-negative Staphylococcus CNS 5277 after 24 to 96 hrs by well microplate assay
[10] = tested on: coagulase-negative Staphylococcus; experiment: Antibacterial activity against coagulase-negative Staphylococcus CNS 5115 after 24 to 96 hrs by well microplate assay
[11] = tested on: coagulase-negative Staphylococcus; experiment: Antibacterial activity against coagulase-negative Staphylococcus CNS 7368 after 24 to 96 hrs by well microplate assay
[12] = Cytotoxicity against human erythrocytes assessed as hemolysis at 25 uM after 4 hrs by twofold dilution assay; type: cell-based, Erythrocyte; conditions: read-out: Activity
[13] = Cytotoxicity against human erythrocytes assessed as hemolysis at 12 uM after 4 hrs by twofold dilution assay; type: cell-based, Erythrocyte; conditions: read-out: Activity
Procedure, shortened: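 Freshly drawn heparinised blood was spun at 1000g and 10 °C. The erythrocytes were washed three times in 0.85% saline and diluted to 1/25 packed cell volume. Peptide stock was 1.5 mM in 30% DMSO/saline, sonicated if needed, and serially twofold diluted in saline across 10 wells, with 1% Triton-X as reference. Plates were held at 37 °C for 4 h, then centrifuged, and hemolysis percentage was read from supernatant A405.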

## CC(C)C[C@@H]1NC(=O)[C@H](CCCN)NC(=O)[C@H](C(C)C)NC(=O)[C@@H]2CCCN2C(=O)[C@H](Cc2ccccc2)NC(=O)[C@H](CC(C)C)NC(=O)[C@H](CCCN)NC(=O)[C@H](C(C)C)NC(=O)[C@@H]2CCCN2C(=O)[C@H](Cc2ccc(NC(=O)Cc3ccccc3)cc2)NC1=O (cyclo(FPV[Orn]L[Phe(4-NH2)](PhAc)PV[Orn]L))
Staphylococcus aureus [1]
  MIC: 8 µg/mL (≈ 6.28 µM)
Staphylococcus aureus [2]
  MIC: 16 µg/mL (≈ 12.6 µM)
Enterococcus faecalis
  MIC: 32 µg/mL (≈ 25.1 µM)
Escherichia coli
  MIC: 32 µg/mL (≈ 25.1 µM)
Pseudomonas aeruginosa [3]
  MIC: > 64 µg/mL
Pseudomonas aeruginosa [4]
  MIC: > 64 µg/mL
Streptococcus mitis [5]
  MIC: 8 µg/mL (≈ 6.28 µM)
Streptococcus mitis [6]
  MIC: 16 µg/mL (≈ 12.6 µM)
[7]
  pEC50: 5.03
[8]
  Activity: Non-toxic
[9]
  MIC: 8 µg/mL (≈ 6.28 µM)
[10]
  MIC: 8 µg/mL (≈ 6.28 µM)
[11]
  MIC: 8 µg/mL (≈ 6.28 µM)

## CC(C)C[C@@H]1NC(=O)[C@H](CCCN)NC(=O)[C@H](C(C)C)NC(=O)[C@@H]2CCCN2C(=O)[C@H](Cc2ccccc2)NC(=O)[C@H](CC(C)C)NC(=O)[C@H](CCCN)NC(=O)[C@H](C(C)C)NC(=O)[C@@H]2CCCN2C(=O)[C@H](Cc2ccc(NC(=O)C(C)(C)C)cc2)NC1=O (cyclo(FPV[Orn]L[Phe(4-NH2)](Piv)PV[Orn]L))
Staphylococcus aureus [1]
  MIC: 8 µg/mL (≈ 6.45 µM)
Staphylococcus aureus [2]
  MIC: 8 µg/mL (≈ 6.45 µM)
Enterococcus faecalis
  MIC: 16 µg/mL (≈ 12.9 µM)
Escherichia coli
  MIC: 32 µg/mL (≈ 25.8 µM)
Pseudomonas aeruginosa [3]
  MIC: 64 µg/mL (≈ 51.6 µM)
Pseudomonas aeruginosa [4]
  MIC: 64 µg/mL (≈ 51.6 µM)
Streptococcus mitis [5]
  MIC: 4 µg/mL (≈ 3.22 µM)
Streptococcus mitis [6]
  MIC: 4 µg/mL (≈ 3.22 µM)
[12]
  hemolysis at 4 h, 25 µM: 50%
[9]
  MIC: 8 µg/mL (≈ 6.45 µM)
[10]
  MIC: 8 µg/mL (≈ 6.45 µM)
[11]
  MIC: 8 µg/mL (≈ 6.45 µM)

## CC(C)C[C@@H]1NC(=O)[C@H](CCCN)NC(=O)[C@H](C(C)C)NC(=O)[C@@H]2CCCN2C(=O)[C@H](Cc2ccccc2)NC(=O)[C@H](CC(C)C)NC(=O)[C@H](CCCN)NC(=O)[C@H](C(C)C)NC(=O)[C@@H]2CCCN2C(=O)[C@H](Cc2ccc([N+](C)(C)C)cc2)NC1=O.[I-] (cyclo(FPV[Orn]L[X2]PV[Orn]L))
Staphylococcus aureus [1]
  MIC: 64 µg/mL
Staphylococcus aureus [2]
  MIC: 32 µg/mL
Enterococcus faecalis
  MIC: > 64 µg/mL
Escherichia coli
  MIC: 64 µg/mL
Pseudomonas aeruginosa [3]
  MIC: > 64 µg/mL
Pseudomonas aeruginosa [4]
  MIC: > 64 µg/mL
Streptococcus mitis [5]
  MIC: 8 µg/mL
Streptococcus mitis [6]
  MIC: 8 µg/mL
[7]
  pEC50: 3.87
[8]
  Activity: Non-toxic
[9]
  MIC: 16 µg/mL
[10]
  MIC: 16 µg/mL
[11]
  MIC: 32 µg/mL

## CC(C)C[C@@H]1NC(=O)[C@H](CCCN)NC(=O)[C@H](C(C)C)NC(=O)[C@@H]2CCCN2C(=O)[C@@H](Cc2ccccc2)NC(=O)[C@H](CC(C)C)NC(=O)[C@H](CCCN)NC(=O)[C@H](C(C)C)NC(=O)[C@@H]2CCCN2C(=O)[C@@H](Cc2ccccc2)NC1=O [GRAMICIDIN S] (cyclo(L[dF]PV[Orn]L[dF]PV[Orn]))
Staphylococcus aureus [1]
  MIC: 8 µg/mL (≈ 7.01 µM)
Staphylococcus aureus [2]
  MIC: 8 µg/mL (≈ 7.01 µM)
Enterococcus faecalis
  MIC: 16 µg/mL (≈ 14 µM)
Escherichia coli
  MIC: 32 µg/mL (≈ 28 µM)
Pseudomonas aeruginosa [3]
  MIC: 64 µg/mL (≈ 56.1 µM)
Pseudomonas aeruginosa [4]
  MIC: 8 µg/mL (≈ 7.01 µM)
Streptococcus mitis [5]
  MIC: 8 µg/mL (≈ 7.01 µM)
Streptococcus mitis [6]
  MIC: 4 µg/mL (≈ 3.5 µM)
[7]
  pEC50: 4.93
[13]
  hemolysis at 4 h, 12 µM: 50%
[9]
  MIC: 16 µg/mL (≈ 14 µM)
[10]
  MIC: 16 µg/mL (≈ 14 µM)
[11]
  MIC: 8 µg/mL (≈ 7.01 µM)

From ChEMBL document CHEMBL1152538, “Synthesis and biological evaluation of asymmetric gramicidin S analogues containing modified D-phenylalanine residues” (Bioorg Med Chem, 2009)
